Structures are written as SMILES.

Data on 96 molecules can be found in ChEMBL document CHEMBL4513216, “Probing the Open Global Health Chemical Diversity Library for Multistage-Active Starting Points for Next-Generation Antimalarials” (ACS Infect Dis, 2020).

This data set is described as follows: Toxicity liver stage against HepG2, at 10uM. It counts as cell-based. Further details: test concentration 10 uM, cell line HepG2-A16-CD81EGFP. Conditions: human, HepG2-A16-CD81EGFP cells; read-out: INHIBITION
An outline of the steps: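 Uninfected HepG2-A16-CD81EGFP cells, 3 × 10^3 per well, 1536-well, plated on prespotted compound at 10 μM final, parasite-free screening media added to match infected plates; puromycin 10 μM positive, DMSO 0.5% negative; run in parallel with 48 h PbLuc assay at 37 °C, 5% CO2; viability by CellTiter-Glo luminescence, normalized to controls.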
`O=C(NCc1cccnc1)[C@H]1CC[C@@H]2[C@@H](CCN2c2ncccn2)O1`: the cytotoxicity at 10 µM was -82.2%.
In the case of `COCCN(C)CC1CCCN1S(=O)(=O)Cc1ccccc1F` (stereo unspecified) it was 6.84%; in that of `O=c1[nH]c(NC2CCCC2)nc2nccc(-c3ccco3)c12`, 0.74%; in that of `CCCS(=O)(=O)N1C[C@@H]2CN(Cc3ccco3)CCO[C@@H]2C1`, -142%.
As for `Cn1cc(C(=O)N(Cc2ccco2)Cc2cccs2)ccc1=O`, the cytotoxicity at 10 µM is -0.0261%.
For the molecule `CN(C(=O)Nc1ccccn1)C1CCCN(c2ccccc2)C1=O` (stereo unspecified), the cytotoxicity at 10 µM is -6.63%.
Turning to `O=S(=O)(CCO)Cc1ccc(OCC(F)(F)F)cc1`, the cytotoxicity at 10 µM amounted to 2.23%.
With `Cc1cnc(N2CCc3ncnc(N4CCN(C)CC4)c3CC2)nc1`, the cytotoxicity at 10 µM was -1.73%.
As for `O=S1(=O)NC[C@H]2CCN(Cc3ccccc3)CC[C@H]21`, the cytotoxicity at 10 µM is -10.5%.
With `Cc1ccsc1C(=O)NC(C)c1ccc2c(c1)CCC(=O)N2` (stereo unspecified), the cytotoxicity at 10 µM is -12.4%.
In the case of `COc1ccc(OC)c(CNC2CCCN(c3cccnn3)C2)c1` (stereo unspecified) it was -4.67%; in that of `N#Cc1ccnc(N2CCN(CC(O)c3cc(F)ccc3F)CC2)c1` (stereo unspecified), 1.31%; in that of `CN1[C@H](CN2CCCC2)C[C@@H]2CN(C(=O)Cc3cccs3)CC[C@@H]21`, 4.99%.
In the case of `CN(Cc1nc(Cc2cccc(C(F)(F)F)c2)no1)C(C1CC1)C1CC1` it was 0.92%; in that of `OCCN1CCC(c2csc(Nc3cnccn3)n2)CC1`, -4.26%; in that of `CCN(CC)C(=O)C1(NCc2nc(C)c(C)o2)CCCCC1`, 2.5%.
For `CCN1CCN(C(=O)CCC2CCN(C(=O)CCSC)CC2)CC1`, the cytotoxicity at 10 µM was -1.56%.
As for `C[C@@H](N)C(=O)N1CCC(c2[nH]ncc2-c2ccccc2)CC1`, the cytotoxicity at 10 µM is -3.81%.
In the case of `CCN(CC)C(=O)c1ccn(COc2ccc(F)cc2)n1` it was 7.55%.
In the case of `COc1cccc(CN2CC(=O)N(c3ccccc3C)CC2C)c1OC` (stereo unspecified) it was 2.24%.
On to `CSc1ccc(C(CN)N2CCc3sccc3C2)cc1` (stereo unspecified), for which the cytotoxicity at 10 µM was -5.93%.
`Fc1ccc(C2CN(c3ncnc4nc[nH]c34)CCO2)cc1` (stereo unspecified): the cytotoxicity at 10 µM was determined as 13.1%.
In the case of `CCn1cc(NC(=O)NCCc2ccc3c(c2)OCO3)cn1` it was 2.04%; in that of `O=C(Cn1ccc2c(Cl)cccc21)Nc1nc[nH]n1`, -1.88%; in that of `Cc1cnn(CC2CCCCN2C(=O)CC(F)(F)F)c1` (stereo unspecified), -11.5%.
To `CN(CCc1ccncc1)Cc1nccn1Cc1ccccc1` belongs 15.1%.
As for `Cc1nc(CN2CCN(C(=O)CCc3cccc(Cl)c3)CC2)no1`, the cytotoxicity at 10 µM is 2.93%.
To `COc1c(C(=O)NCC2CCCO2)nnn1Cc1ccccc1` (stereo unspecified) belongs 7.47%.
In the case of `Cc1ccc(CN2CCC3(C2)C(=O)N(CC(N)=O)c2ccccc23)s1` (stereo unspecified) it was 5.37%; in that of `CC(=O)N1CCN([C@@H]2CC[C@@H](NC(=O)c3cncc(C)c3)[C@H]2O)CC1`, 2.6%.
In the case of `CCN1CCCC1CN(Cc1ccoc1)CC1CCN(CCOC)CC1` (stereo unspecified) it was -2.64%; in that of `CCCc1nc(CNc2cc(CS(C)(=O)=O)ccc2Cl)no1`, -2.07%.
With `COc1c(C(=O)N2CCC(CSc3ccccc3)C2)c(C)nn1C` (stereo unspecified), the cytotoxicity at 10 µM came out at 25.6%.
With `CN(C)C[C@]12COC[C@H]1CN(C(=O)Cc1ccc3c(c1)OCO3)C2`, the cytotoxicity at 10 µM was -9.94%.
In the case of `COc1ccc2nc3n(c2c1)[C@@H](CNC(=O)c1cncnc1)COC3` it was 0.488%; in that of `CC(Cc1cnccn1)NC(=O)c1cccc(CC2CCNCC2)c1` (stereo unspecified), -9.37%; in that of `COc1cccc(-c2ncc3c(n2)N(C)CCN(CCN(C)C)C3=O)c1`, -12.2%.
`O=C(NCCN1CCC(c2cccs2)CC1)c1ccc(F)cc1Cl`: the cytotoxicity at 10 µM was -2.83%.
In the case of `Cc1nc(Nc2nnc(C)s2)cc(C2CCCN2S(C)(=O)=O)n1` (stereo unspecified) it was -11.9%.
Consider `CN(Cc1ccc2nsnc2c1)CC1(O)CCNC1` (stereo unspecified), for which the cytotoxicity at 10 µM is -11.7%.
Turning to `Cc1ccc(N2CC[C@]3(O)CCN(CCN4CCCC4=O)C[C@@H]3C2)nn1`, the cytotoxicity at 10 µM is -10.1%.
In the case of `CNc1nc(C(=O)N2CCCN(c3ccnc(C)c3)CC2)cs1` it was 6.37%; in that of `O=C(Cc1cccc(O)c1)N1CCCC(OCc2cccnc2)C1` (stereo unspecified), 1.5%.
In the case of `O=C1NCCN1C1CCN(Cc2coc(-c3ccc(F)cc3)n2)CC1` it was -3.52%.
For the molecule `CCC(=O)N1CCC(c2nc(N3CCCC3)ncc2S(C)(=O)=O)CC1`, the cytotoxicity at 10 µM was 3.86%.
For `CNc1cc(C2CN(Cc3coc(C)n3)CCO2)nc(C)n1` (stereo unspecified), the cytotoxicity at 10 µM is -11.1%.
To `Cc1nnc2n1CCN(C(=O)CN(C)Cc1ccccc1)C2` belongs -4.56%; to `CCOCC1CN(Cc2nccs2)Cc2nn(CC3CC3)cc21` (stereo unspecified), -1.81%; to `Cc1ccccc1C(C)(C)CNC(=O)CN(C)c1cnccn1`, -2.21%.
To `CN(Cc1cnn(C)c1)C(=O)c1ccnc(OC2CCC2)c1` belongs 3.82%.
In the case of `CCCN(Cc1cccnc1)Cc1ccc(C2CCCCO2)o1` (stereo unspecified) it was 1.97%; in that of `COc1cccc(CC(=O)NCC(Cc2ccc(F)cc2)C(N)=O)c1` (stereo unspecified), 4.78%.
Turning to `Cc1ccccc1N1CCCN(C(=O)CCCS(N)(=O)=O)CC1`, the cytotoxicity at 10 µM was -16%.
On to `CCc1cc(N(C)Cc2ccncn2)n2nc(C)c(C)c2n1`, for which the cytotoxicity at 10 µM came out at 4.34%.
To `CN(CC1COCCO1)c1ncnc2cc(F)ccc12` (stereo unspecified) belongs 0.613%; to `Cc1cc(NC(N)=O)ccc1C(=O)N(C)C`, 12.2%.
In the case of `CC(c1cc(F)ccc1F)N1CCN(C(=O)c2ccc(=O)[nH]c2)CC1` (stereo unspecified) it was 5.94%; in that of `CC(C)c1ccc(C2(C(=O)NCCS(N)(=O)=O)CCC2)cc1`, -2%; in that of `O=C1CC(Cc2ccc(NC(=O)c3cccc(F)c3)cc2)C(=O)N1` (stereo unspecified), -1.39%.
`COC(=O)CN(C(=O)c1ccc(Cl)cn1)c1cccc(F)c1`: the cytotoxicity at 10 µM was -8.61%.
Turning to `O=C1CCC2(CCN(Cc3nccs3)CC2)CN1CCCO`, the cytotoxicity at 10 µM was -7.56%.
Consider `O=C(c1ccc2[nH]nnc2c1)N1CCCC(n2cccn2)C1` (stereo unspecified), for which the cytotoxicity at 10 µM was -1.56%.
On to `CCCN(CCC)C(=O)c1sc(C)nc1C`, for which the cytotoxicity at 10 µM came to 3.05%.
As to `Fc1cccc2c1CCC2NCc1ccc(N2CCOCC2)cc1` (stereo unspecified), the cytotoxicity at 10 µM was -14.7%.
With `Cc1ccc(CN2CCC3(CC2)C(=O)NCCN3CC2CC2)o1`, the cytotoxicity at 10 µM is -66.8%.
In the case of `CCc1sc(C(=O)Nc2cnn(CCN(C)C)c2)cc1C`, the cytotoxicity at 10 µM was 7.9%.
In the case of `COCCN1C[C@H](NC(=O)CCC(F)(F)F)[C@@H](C(C)C)C1`, the cytotoxicity at 10 µM turned out to be 5.25%.
In the case of `O=C(CC(F)(F)F)N1C[C@H]2CN(CC3CC3)C(=O)[C@H]2C1` it was 0.493%; in that of `CCn1nc(C)c(C(=O)N2C[C@@H](CN(C)CCOC)[C@@H](CO)C2)c1C`, 1.35%.
Turning to `CCC(CNC(=O)c1ccccn1)N1CCc2ccccc2C1` (stereo unspecified), the cytotoxicity at 10 µM came out at 1.02%.
To `Cc1nc(CN2CCN(C(=O)c3sccc3C3CC3)CC2)oc1C` belongs -15.2%; to `Cc1cnn(C2CN(CC(=O)NCc3ccccn3)C2)c1`, -10.9%.
To `CC(C)OCCS(=O)(=O)c1ccccc1C#N` belongs 8.24%; to `Cc1csc(CNC(=O)NC(C)c2ccc3c(c2)CCC(=O)N3)n1` (stereo unspecified), 4.17%; to `CC(C)(C)c1ncc(C(=O)NCCNC(=O)Cc2ccccc2)s1`, -6.44%.
In the case of `CN(CCc1ccccn1)C(=O)c1cnn(-c2ccccc2F)c1N` it was -4.85%; in that of `CCCc1noc(C[S+]([O-])CC(=O)NCc2ccccc2)n1` (stereo unspecified), -4.3%.
For `COc1cc(CN(C)C(=O)Nc2cc(C)on2)ccc1SC`, the cytotoxicity at 10 µM is -10.7%.
To `COc1ccccc1C(=O)N(C)C1CCN(c2ccccn2)CC1` belongs -15.4%; to `N#CCC1CC(c2ccc(F)cc2)=NO1` (stereo unspecified), -2.37%; to `CS(=O)(=O)NCC1CCCN(C(=O)Nc2ccccc2F)C1` (stereo unspecified), -145%.
In the case of `CC1CCN(c2ccnc3ccc(Br)cc23)CC1` it was 15.4%; in that of `CC(C)C1CN(c2ncccn2)CCC(=O)N1Cc1ccc(F)cc1` (stereo unspecified), 1.76%.
As to `O=C(Cc1ccsc1)N1CCC(c2noc(-c3cccnc3)n2)CC1`, the cytotoxicity at 10 µM is -18.2%.
In the case of `CCOc1ccc(Cl)c(C(=O)N2CCCC(c3ccn[nH]3)C2)n1` (stereo unspecified) it was 1.58%; in that of `CCc1nc(C)sc1CN(Cc1ccncc1)C1CCN(C)CC1`, 6.4%.
Consider `O=C(C[C@@H]1COC[C@H]2CN(Cc3cccnc3)C[C@@H]12)N1CCOCC1`, for which the cytotoxicity at 10 µM was -3.35%.
In the case of `Cc1noc2ncc(C(=O)N3CCCC3c3cnn(C)c3)cc12` (stereo unspecified) it was -6.2%.
To `Cc1nn(C)c(C)c1C1CCCN1C(=O)c1ccnc(N(C)C)c1` (stereo unspecified) belongs -5.42%; to `Cc1cncc(C2CCCN(C(=O)c3c[nH]c(=O)[nH]c3=O)C2)n1` (stereo unspecified), 1.92%.
Consider `CCS(=O)(=O)N1CCC2(CC1)CC[C@@]1(C(=O)N(C)C)CN(C(C)=O)C[C@@H]21`, for which the cytotoxicity at 10 µM was found to be 6.43%.
With `CCN(Cc1c(F)cccc1F)Cn1nc(C)c2c(C)onc2c1=O`, the cytotoxicity at 10 µM is -1.52%.
Turning to `CN(Cc1ccccn1)C(=O)C(c1ccccc1)N1CCSCC1` (stereo unspecified), the cytotoxicity at 10 µM is -9.71%.
With `CC(C)(C)c1cnc(CN2CCC(CO)CC2)o1`, the cytotoxicity at 10 µM was -5.6%.
To `CC(C)(O)CCc1cccc(C(=O)N[C@@H](CO)C(N)=O)c1` belongs 4.76%; to `CCN1C[C@H]2CCN(C(=O)c3cc[nH]n3)CC[C@H]2S1(=O)=O`, 12.2%.
